Measurements reported in article PMC5084670 (Cancer Science, 2016).
Marks after values point to notes of the source that are not given here.

Test: Phase I dose-escalation study: safety, adverse events
Type: in vivo, human
Outline: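 Oral test compound was given once daily in 28-day cycles after a 7-day single-dose run-in, in Japanese and Hong Kong/Taiwan groups escalated separately. Toxicity was graded by CTCAE v3.0 using laboratory tests, physical examination, vital signs, weight and periodic ECG. DLTs were grade 3–4 events over the run-in plus cycle 1. MTD was set by an adaptive Bayesian logistic regression model with overdose control.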

[1] = group 1, 400 mg q.d. (n = 12), All grades
[2] = group 1, 400 mg q.d. (n = 12), Grade 3
[3] = group 1, 400 mg q.d. (n = 12), Grade 4
[4] = group 1, 600 mg q.d. (n = 9), All grades
[5] = group 1, 600 mg q.d. (n = 9), Grade 3
[6] = group 1, 600 mg q.d. (n = 9), Grade 4
[7] = group 1, All patients (n = 21), All grades
[8] = group 1, All patients (n = 21), Grade 3
[9] = group 1, All patients (n = 21), Grade 4
[10] = group 2, 400 mg q.d. (n = 12), All grades

Cc1c(C(=O)Nc2ccc(N3C[C@@H](C)O[C@@H](C)C3)nc2)cccc1-c1ccc(OC(F)(F)F)cc1 [Sonidegib]
Maximum CK level (a patient receiving 600 mg): 40 400 IU/L
Myoglobin level at maximum CK level (a patient receiving 600 mg): 5320 ng/mL
Deaths (both groups): no deaths were reported
Recommended dose (RD) (both groups, East Asian patients): 400 mg q.d.
Changes in electrocardiogram parameters (during the course of treatment): No clinically significant changes
Recommended dose (RD) (group 1 (Japanese)): 400 mg q.d.
Grade 3 /4 Creatine kinase elevation during all study period (group 1 (Japanese), 400 mg qd, N = 12): 2 (17) ^† n (%)
Grade 3 /4 Creatine kinase elevation during all study period (group 1 (Japanese), 600 mg qd, N = 9): 5 (56) ^† n (%)
Grade 3 /4 Creatine kinase elevation during all study period (group 1 (Japanese), All patients, N = 21): 7 (33) n (%)
DLT in cycle 1 (creatine kinase elevation) (group 1, 400 mg): single DLT
Alopecia (drug-related adverse event) [1]: 2 (17) n (%)
Blood creatine kinase increased (drug-related adverse event) [1]: 2 (17) n (%)
Decreased level of consciousness (drug-related adverse event) [1]: 0 (0) n (%)
Dysgeusia (drug-related adverse event) [1]: 1 (8) n (%)
Fatigue (drug-related adverse event) [1]: 2 (17) n (%)
Hepatic function abnormal (drug-related adverse event) [1]: 2 (17) n (%)
Hyperglycemia (drug-related adverse event) [1]: 0 (0) n (%)
Lymphopenia (drug-related adverse event) [1]: 0 (0) n (%)
Muscle spasms (drug-related adverse event) [1]: 1 (8) n (%)
Muscle weakness (drug-related adverse event) [1]: 0 (0) n (%)
Myalgia (drug-related adverse event) [1]: 2 (17) n (%)
Myoglobin blood increased (drug-related adverse event) [1]: 0 (0) n (%)
Nausea (drug-related adverse event) [1]: 1 (8) n (%)
Rhabdomyolysis (drug-related adverse event) [1]: 1 (8) n (%)
Alopecia (drug-related adverse event) [2]: 0 (0) n (%)
Blood creatine kinase increased (drug-related adverse event) [2]: 1 (8) n (%)
Decreased level of consciousness (drug-related adverse event) [2]: 0 (0) n (%)
Dysgeusia (drug-related adverse event) [2]: 0 (0) n (%)
Fatigue (drug-related adverse event) [2]: 0 (0) n (%)
Hepatic function abnormal (drug-related adverse event) [2]: 1 (8) n (%)
Hyperglycemia (drug-related adverse event) [2]: 0 (0) n (%)
Lymphopenia (drug-related adverse event) [2]: 0 (0) n (%)
Muscle spasms (drug-related adverse event) [2]: 0 (0) n (%)
Muscle weakness (drug-related adverse event) [2]: 0 (0) n (%)
Myalgia (drug-related adverse event) [2]: 0 (0) n (%)
Myoglobin blood increased (drug-related adverse event) [2]: 0 (0) n (%)
Nausea (drug-related adverse event) [2]: 0 (0) n (%)
Rhabdomyolysis (drug-related adverse event) [2]: 0 (0) n (%)
Alopecia (drug-related adverse event) [3]: 0 (0) n (%)
Blood creatine kinase increased (drug-related adverse event) [3]: 0 (0) n (%)
Decreased level of consciousness (drug-related adverse event) [3]: 0 (0) n (%)
Dysgeusia (drug-related adverse event) [3]: 0 (0) n (%)
Fatigue (drug-related adverse event) [3]: 0 (0) n (%)
Hepatic function abnormal (drug-related adverse event) [3]: 0 (0) n (%)
Hyperglycemia (drug-related adverse event) [3]: 0 (0) n (%)
Lymphopenia (drug-related adverse event) [3]: 0 (0) n (%)
Muscle spasms (drug-related adverse event) [3]: 0 (0) n (%)
Muscle weakness (drug-related adverse event) [3]: 0 (0) n (%)
Myalgia (drug-related adverse event) [3]: 0 (0) n (%)
Myoglobin blood increased (drug-related adverse event) [3]: 0 (0) n (%)
Nausea (drug-related adverse event) [3]: 0 (0) n (%)
Rhabdomyolysis (drug-related adverse event) [3]: 1 (8) n (%)
Additional patients with grade 3 or 4 CK elevation after cycle 1 (group 1, 600 mg): four
DLT in cycle 1 (creatine kinase elevation) (group 1, 600 mg): single DLT
Alopecia (drug-related adverse event) [4]: 2 (22) n (%)
Blood creatine kinase increased (drug-related adverse event) [4]: 5 (56) n (%)
Decreased level of consciousness (drug-related adverse event) [4]: 1 (11) n (%)
Dysgeusia (drug-related adverse event) [4]: 2 (22) n (%)
Fatigue (drug-related adverse event) [4]: 2 (22) n (%)
Hepatic function abnormal (drug-related adverse event) [4]: 3 (33) n (%)
Hyperglycemia (drug-related adverse event) [4]: 1 (11) n (%)
Lymphopenia (drug-related adverse event) [4]: 1 (11) n (%)
Muscle spasms (drug-related adverse event) [4]: 1 (11) n (%)
Muscle weakness (drug-related adverse event) [4]: 1 (11) n (%)
Myalgia (drug-related adverse event) [4]: 4 (44) n (%)
Myoglobin blood increased (drug-related adverse event) [4]: 1 (11) n (%)
Nausea (drug-related adverse event) [4]: 2 (22) n (%)
Rhabdomyolysis (drug-related adverse event) [4]: 1 (11) n (%)
Alopecia (drug-related adverse event) [5]: 0 (0) n (%)
Blood creatine kinase increased (drug-related adverse event) [5]: 2 (22) n (%)
Decreased level of consciousness (drug-related adverse event) [5]: 0 (0) n (%)
Dysgeusia (drug-related adverse event) [5]: 0 (0) n (%)
Fatigue (drug-related adverse event) [5]: 0 (0) n (%)
Hepatic function abnormal (drug-related adverse event) [5]: 1 (11) n (%)
Hyperglycemia (drug-related adverse event) [5]: 1 (11) n (%)
Lymphopenia (drug-related adverse event) [5]: 1 (11) n (%)
Muscle spasms (drug-related adverse event) [5]: 0 (0) n (%)
Muscle weakness (drug-related adverse event) [5]: 1 (11) n (%)
Myalgia (drug-related adverse event) [5]: 0 (0) n (%)
Myoglobin blood increased (drug-related adverse event) [5]: 1 (11) n (%)
Nausea (drug-related adverse event) [5]: 0 (0) n (%)
Rhabdomyolysis (drug-related adverse event) [5]: 1 (11) n (%)
Alopecia (drug-related adverse event) [6]: 0 (0) n (%)
Blood creatine kinase increased (drug-related adverse event) [6]: 2 (22) n (%)
Decreased level of consciousness (drug-related adverse event) [6]: 1 (11) n (%)
Dysgeusia (drug-related adverse event) [6]: 0 (0) n (%)
Fatigue (drug-related adverse event) [6]: 0 (0) n (%)
Hepatic function abnormal (drug-related adverse event) [6]: 1 (11) n (%)
Hyperglycemia (drug-related adverse event) [6]: 0 (0) n (%)
Lymphopenia (drug-related adverse event) [6]: 0 (0) n (%)
Muscle spasms (drug-related adverse event) [6]: 0 (0) n (%)
Muscle weakness (drug-related adverse event) [6]: 0 (0) n (%)
Myalgia (drug-related adverse event) [6]: 0 (0) n (%)
Myoglobin blood increased (drug-related adverse event) [6]: 0 (0) n (%)
Nausea (drug-related adverse event) [6]: 0 (0) n (%)
Rhabdomyolysis (drug-related adverse event) [6]: 0 (0) n (%)
Alopecia (drug-related adverse event) [7]: 4 (19) n (%)
Blood creatine kinase increased (drug-related adverse event) [7]: 7 (33) n (%)
Decreased level of consciousness (drug-related adverse event) [7]: 1 (5) n (%)
Dysgeusia (drug-related adverse event) [7]: 3 (14) n (%)
Fatigue (drug-related adverse event) [7]: 4 (19) n (%)
Hepatic function abnormal (drug-related adverse event) [7]: 5 (24) n (%)
Hyperglycemia (drug-related adverse event) [7]: 1 (5) n (%)
Lymphopenia (drug-related adverse event) [7]: 1 (5) n (%)
Muscle spasms (drug-related adverse event) [7]: 2 (10) n (%)
Muscle weakness (drug-related adverse event) [7]: 1 (5) n (%)
Myoglobin blood increased (drug-related adverse event) [7]: 1 (5) n (%)
Nausea (drug-related adverse event) [7]: 3 (14) n (%)
Rhabdomyolysis (drug-related adverse event) [7]: 2 (10) n (%)
Alopecia (drug-related adverse event) [8]: 0 (0) n (%)
Blood creatine kinase increased (drug-related adverse event) [8]: 3 (14) n (%)
Decreased level of consciousness (drug-related adverse event) [8]: 0 (0) n (%)
Dysgeusia (drug-related adverse event) [8]: 0 (0) n (%)
Fatigue (drug-related adverse event) [8]: 0 (0) n (%)
Hepatic function abnormal (drug-related adverse event) [8]: 2 (10) n (%)
Hyperglycemia (drug-related adverse event) [8]: 1 (5) n (%)
Lymphopenia (drug-related adverse event) [8]: 1 (5) n (%)
Muscle spasms (drug-related adverse event) [8]: 0 (0) n (%)
Muscle weakness (drug-related adverse event) [8]: 1 (5) n (%)
Myalgia (drug-related adverse event) [8]: 0 (0) n (%)
Myoglobin blood increased (drug-related adverse event) [8]: 1 (5) n (%)
Nausea (drug-related adverse event) [8]: 0 (0) n (%)
Rhabdomyolysis (drug-related adverse event) [8]: 1 (5) n (%)
Alopecia (drug-related adverse event) [9]: 0 (0) n (%)
Blood creatine kinase increased (drug-related adverse event) [9]: 2 (10) n (%)
Decreased level of consciousness (drug-related adverse event) [9]: 1 (5) n (%)
Dysgeusia (drug-related adverse event) [9]: 0 (0) n (%)
Fatigue (drug-related adverse event) [9]: 0 (0) n (%)
Hepatic function abnormal (drug-related adverse event) [9]: 1 (5) n (%)
Hyperglycemia (drug-related adverse event) [9]: 0 (0) n (%)
Lymphopenia (drug-related adverse event) [9]: 0 (0) n (%)
Muscle spasms (drug-related adverse event) [9]: 0 (0) n (%)
Muscle weakness (drug-related adverse event) [9]: 0 (0) n (%)
Myalgia (drug-related adverse event) [9]: 0 (0) n (%)
Myoglobin blood increased (drug-related adverse event) [9]: 0 (0) n (%)
Nausea (drug-related adverse event) [9]: 0 (0) n (%)
Rhabdomyolysis (drug-related adverse event) [9]: 1 (5) n (%)
Drug-related AE: abnormal hepatic function (group 1, all doses): 24%
Drug-related AE: fatigue (group 1, all doses): 19%
Drug-related AE: increase in CK levels (group 1, all doses): 33%
Drug-related AE: myalgia (group 1, all doses): 29%
Patients with at least one AE suspected to be related to sonidegib (group 1, n = 18): 86%
Recommended dose (RD) (group 2 (Chinese/Taiwanese)): 400 mg q.d.
Grade 3 /4 Creatine kinase elevation during all study period (group 2 (Chinese/Taiwanese), 400 mg qd, N = 12): 2 (17) n (%)
Grade 3 /4 Creatine kinase elevation during all study period (group 2 (Chinese/Taiwanese), 600 mg qd, N = 8): 1 (13) n (%)
Grade 3 /4 Creatine kinase elevation during all study period (group 2 (Chinese/Taiwanese), 800 mg qd, N = 4): 2 (50) n (%)
Grade 3 /4 Creatine kinase elevation during all study period (group 2 (Chinese/Taiwanese), All patients, N = 24): 5 (21) n (%)
Blood creatine kinase increased (drug-related adverse event) [10]: 6 (50) n (%)
Decreased appetite (drug-related adverse event) [10]: 0 (0) n (%)
Diarrhea (drug-related adverse event) [10]: 0 (0) n (%)
Dizziness (drug-related adverse event) [10]: 0 (0) n (%)
